Assay results published in ChEMBL document CHEMBL4706691, “Bicyclic Diazepinones as Dual Ligands of the α2δ-1 Subunit of Voltage-Gated Calcium Channels and the Norepinephrine Transporter” (J Med Chem, 2021).

Experiments:
[1] = target: Voltage-dependent calcium channel subunit alpha-2/delta-1 (Homo sapiens, UniProt P54289); experiment: Displacement of [3H]-gabapentin from human Cav alpha2delta1 expressed in CHO-K1 cell membranes incubated for 60 mins by scintillation counting method; design: species or system Cell membrane
Outline: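 Nonspecific binding defined with 10 μM pregabalin. Test compounds at five concentrations in duplicate, giving Ki. Bound radioactivity collected by filtration on PEI-soaked GF/C, washed with cold 50 mM Tris-HCl, then scintillation counted.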

[2] = target: T1, Sodium-dependent noradrenaline transporter (Homo sapiens, UniProt P23975); experiment: Inhibition of human NET expressed in HEK293 cells assessed as reduction in ASP+ uptake incubated for 20 mins before ASP+ addition and measured after 90 mins by scintillation counting method
[3] = target: Voltage-dependent calcium channel subunit alpha-2/delta-2 (Homo sapiens, UniProt Q9NY47); experiment: Displacement of [3H]-gabapentin from human Cav alpha2delta2 expressed in HEK293 cell membranes incubated for 60 mins by scintillation counting method
[4] = target: T1, Sodium-dependent noradrenaline transporter; experiment: Displacement of [3H]-nisoxetine from human NET expressed in HEK293 cell membranes incubated for 60 mins by scintillation counting method
CYP1A2 = target: T2, CYP1A2 (Homo sapiens, UniProt P05177); experiment: Inhibition of human CYP1A2 at 1 uM relative to control; format: ADME
T2 sequence (P05177 whole entry): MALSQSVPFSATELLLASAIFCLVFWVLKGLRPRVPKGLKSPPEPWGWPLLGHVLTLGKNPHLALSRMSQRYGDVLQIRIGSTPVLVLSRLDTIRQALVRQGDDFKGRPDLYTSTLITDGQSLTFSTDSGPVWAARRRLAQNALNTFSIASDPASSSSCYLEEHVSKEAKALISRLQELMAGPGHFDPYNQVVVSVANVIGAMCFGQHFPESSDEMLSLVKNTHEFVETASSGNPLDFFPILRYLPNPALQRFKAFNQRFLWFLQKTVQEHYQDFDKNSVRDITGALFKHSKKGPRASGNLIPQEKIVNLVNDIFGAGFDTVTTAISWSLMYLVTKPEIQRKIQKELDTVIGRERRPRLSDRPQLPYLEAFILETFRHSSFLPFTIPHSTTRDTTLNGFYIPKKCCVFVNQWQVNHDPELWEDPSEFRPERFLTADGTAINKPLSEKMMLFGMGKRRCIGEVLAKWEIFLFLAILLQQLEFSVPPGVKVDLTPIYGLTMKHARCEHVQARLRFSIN

CYP3A4 = CYP3A4 (Homo sapiens, UniProt P08684); experiment: Inhibition of human CYP3A4 at 1 uM relative to control; format: ADME
[5] = target: Voltage-gated inwardly rectifying potassium channel KCNH2 (Homo sapiens, UniProt Q12809); experiment: Inhibition of human ERG
CYP2C9 = CYP2C9 (Homo sapiens, UniProt P11712); experiment: Inhibition of human CYP2C9 at 1 uM relative to control; format: ADME
CYP2D6 = CYP2D6 (Homo sapiens, UniProt P10635); experiment: Inhibition of human CYP2D6 at 1 uM relative to control; format: ADME
CYP2C19 = CYP2C19 (Homo sapiens, UniProt P33261); experiment: Inhibition of human CYP2C19 at 1 uM relative to control; format: ADME
[6] = Intrinsic clearance in rat liver microsomes
[7] = Intrinsic clearance in human liver microsomes

T1 sequence (P23975 whole entry): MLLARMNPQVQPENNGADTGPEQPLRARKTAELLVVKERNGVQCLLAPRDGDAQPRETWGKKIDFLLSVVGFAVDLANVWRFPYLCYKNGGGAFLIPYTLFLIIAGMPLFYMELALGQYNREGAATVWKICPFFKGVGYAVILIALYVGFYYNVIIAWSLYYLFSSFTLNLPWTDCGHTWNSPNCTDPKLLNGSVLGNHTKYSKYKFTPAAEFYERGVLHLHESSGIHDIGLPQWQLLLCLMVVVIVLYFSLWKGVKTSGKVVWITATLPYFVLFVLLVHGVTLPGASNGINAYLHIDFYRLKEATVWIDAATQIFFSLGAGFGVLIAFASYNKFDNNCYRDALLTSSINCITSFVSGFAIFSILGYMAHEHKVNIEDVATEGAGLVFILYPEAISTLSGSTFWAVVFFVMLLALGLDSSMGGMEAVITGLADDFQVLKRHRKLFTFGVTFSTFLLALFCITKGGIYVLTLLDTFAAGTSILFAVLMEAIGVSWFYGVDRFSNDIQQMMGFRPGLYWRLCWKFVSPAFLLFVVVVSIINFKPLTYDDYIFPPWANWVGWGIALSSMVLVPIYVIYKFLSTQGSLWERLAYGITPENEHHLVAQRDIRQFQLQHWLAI
CYP2D6, sequence (P10635 whole entry): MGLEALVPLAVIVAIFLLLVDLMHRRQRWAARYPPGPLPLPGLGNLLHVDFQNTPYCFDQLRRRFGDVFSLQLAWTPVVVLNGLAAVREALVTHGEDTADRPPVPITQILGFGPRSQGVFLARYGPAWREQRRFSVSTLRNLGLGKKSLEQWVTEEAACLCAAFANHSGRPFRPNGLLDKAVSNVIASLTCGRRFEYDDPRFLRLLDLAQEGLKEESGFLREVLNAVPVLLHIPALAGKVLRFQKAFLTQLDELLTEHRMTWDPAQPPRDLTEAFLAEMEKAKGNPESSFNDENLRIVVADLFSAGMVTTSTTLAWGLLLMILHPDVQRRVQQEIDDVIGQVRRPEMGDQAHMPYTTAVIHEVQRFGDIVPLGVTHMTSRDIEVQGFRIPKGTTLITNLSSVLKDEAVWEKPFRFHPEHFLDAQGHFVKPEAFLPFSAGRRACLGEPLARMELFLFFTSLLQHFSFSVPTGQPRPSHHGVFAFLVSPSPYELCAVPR
Voltage-gated inwardly rectifying potassium channel KCNH2, sequence (Q12809 whole entry): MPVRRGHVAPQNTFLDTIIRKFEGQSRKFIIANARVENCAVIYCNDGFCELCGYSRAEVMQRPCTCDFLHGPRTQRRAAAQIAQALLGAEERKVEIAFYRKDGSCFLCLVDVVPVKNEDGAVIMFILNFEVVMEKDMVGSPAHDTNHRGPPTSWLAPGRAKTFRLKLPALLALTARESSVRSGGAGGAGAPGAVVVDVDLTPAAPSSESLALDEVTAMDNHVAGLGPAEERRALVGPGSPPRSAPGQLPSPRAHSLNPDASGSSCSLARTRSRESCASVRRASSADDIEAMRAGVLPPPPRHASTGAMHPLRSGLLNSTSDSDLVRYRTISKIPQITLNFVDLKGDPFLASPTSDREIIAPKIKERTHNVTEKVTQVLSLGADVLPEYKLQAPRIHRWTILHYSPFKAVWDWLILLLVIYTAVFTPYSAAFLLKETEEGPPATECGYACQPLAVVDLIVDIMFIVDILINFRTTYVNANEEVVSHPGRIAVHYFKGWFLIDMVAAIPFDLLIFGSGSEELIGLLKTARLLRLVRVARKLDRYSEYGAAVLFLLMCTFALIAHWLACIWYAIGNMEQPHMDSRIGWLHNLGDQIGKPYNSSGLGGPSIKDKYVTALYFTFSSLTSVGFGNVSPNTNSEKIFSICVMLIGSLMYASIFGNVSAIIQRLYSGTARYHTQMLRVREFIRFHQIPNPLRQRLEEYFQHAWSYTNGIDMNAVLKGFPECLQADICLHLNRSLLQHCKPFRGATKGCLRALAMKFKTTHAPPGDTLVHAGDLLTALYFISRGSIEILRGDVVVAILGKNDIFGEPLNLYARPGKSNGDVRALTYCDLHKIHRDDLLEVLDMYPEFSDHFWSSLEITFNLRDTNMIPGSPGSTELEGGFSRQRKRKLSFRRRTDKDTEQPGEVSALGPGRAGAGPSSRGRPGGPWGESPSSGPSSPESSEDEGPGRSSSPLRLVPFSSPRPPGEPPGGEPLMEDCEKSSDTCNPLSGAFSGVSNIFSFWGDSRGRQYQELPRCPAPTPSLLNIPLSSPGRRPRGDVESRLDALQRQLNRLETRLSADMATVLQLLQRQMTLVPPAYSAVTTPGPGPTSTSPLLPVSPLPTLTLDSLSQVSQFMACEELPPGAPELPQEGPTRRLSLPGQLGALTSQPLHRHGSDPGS
CYP2C19, sequence (P33261 whole entry): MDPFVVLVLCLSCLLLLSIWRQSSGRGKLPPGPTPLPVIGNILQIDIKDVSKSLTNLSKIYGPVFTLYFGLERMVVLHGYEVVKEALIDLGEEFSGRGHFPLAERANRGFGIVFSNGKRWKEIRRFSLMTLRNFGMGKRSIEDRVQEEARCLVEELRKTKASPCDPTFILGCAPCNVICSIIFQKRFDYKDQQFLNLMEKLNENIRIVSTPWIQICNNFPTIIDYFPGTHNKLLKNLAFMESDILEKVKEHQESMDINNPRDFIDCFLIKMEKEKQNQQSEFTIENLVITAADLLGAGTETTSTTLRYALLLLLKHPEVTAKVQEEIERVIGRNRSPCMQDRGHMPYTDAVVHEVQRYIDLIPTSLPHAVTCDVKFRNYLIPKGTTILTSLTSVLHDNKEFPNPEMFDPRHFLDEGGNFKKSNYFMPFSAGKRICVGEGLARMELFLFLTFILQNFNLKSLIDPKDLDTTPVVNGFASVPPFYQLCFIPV
Voltage-dependent calcium channel subunit alpha-2/delta-2, sequence (Q9NY47 19-1001 limits assumed): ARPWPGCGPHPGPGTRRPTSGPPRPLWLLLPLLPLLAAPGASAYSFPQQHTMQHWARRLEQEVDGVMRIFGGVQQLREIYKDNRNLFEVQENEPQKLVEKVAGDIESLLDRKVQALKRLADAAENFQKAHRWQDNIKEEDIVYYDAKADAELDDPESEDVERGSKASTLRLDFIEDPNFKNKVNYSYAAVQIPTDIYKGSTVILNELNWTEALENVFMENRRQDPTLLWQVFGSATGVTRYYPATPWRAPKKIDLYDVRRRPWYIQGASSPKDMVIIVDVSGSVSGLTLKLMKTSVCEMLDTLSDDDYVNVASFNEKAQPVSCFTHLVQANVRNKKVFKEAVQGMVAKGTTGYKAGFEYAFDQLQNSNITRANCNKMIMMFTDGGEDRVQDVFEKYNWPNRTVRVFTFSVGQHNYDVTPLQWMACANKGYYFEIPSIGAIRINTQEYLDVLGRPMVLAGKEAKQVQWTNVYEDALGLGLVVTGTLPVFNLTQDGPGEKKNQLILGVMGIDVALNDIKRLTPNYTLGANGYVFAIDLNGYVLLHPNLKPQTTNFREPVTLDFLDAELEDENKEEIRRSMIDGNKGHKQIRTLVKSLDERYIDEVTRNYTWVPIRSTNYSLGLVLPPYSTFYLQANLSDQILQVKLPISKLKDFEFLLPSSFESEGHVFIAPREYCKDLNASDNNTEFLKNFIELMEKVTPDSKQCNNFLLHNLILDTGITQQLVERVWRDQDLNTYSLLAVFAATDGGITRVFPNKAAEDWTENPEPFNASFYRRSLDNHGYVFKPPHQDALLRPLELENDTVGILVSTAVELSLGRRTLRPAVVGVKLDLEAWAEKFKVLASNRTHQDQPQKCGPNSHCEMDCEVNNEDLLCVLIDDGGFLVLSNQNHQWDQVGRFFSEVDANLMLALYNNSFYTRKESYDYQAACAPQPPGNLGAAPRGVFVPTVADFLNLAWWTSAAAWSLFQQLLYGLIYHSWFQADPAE
Voltage-dependent calcium channel subunit alpha-2/delta-2, sequence (Q9NY47 1002-1150 limits assumed): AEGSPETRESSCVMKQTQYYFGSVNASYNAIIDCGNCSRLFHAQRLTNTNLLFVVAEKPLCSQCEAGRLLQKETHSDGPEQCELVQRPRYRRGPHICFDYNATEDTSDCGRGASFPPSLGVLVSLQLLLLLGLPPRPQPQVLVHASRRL
CYP3A4, sequence (P08684 whole entry): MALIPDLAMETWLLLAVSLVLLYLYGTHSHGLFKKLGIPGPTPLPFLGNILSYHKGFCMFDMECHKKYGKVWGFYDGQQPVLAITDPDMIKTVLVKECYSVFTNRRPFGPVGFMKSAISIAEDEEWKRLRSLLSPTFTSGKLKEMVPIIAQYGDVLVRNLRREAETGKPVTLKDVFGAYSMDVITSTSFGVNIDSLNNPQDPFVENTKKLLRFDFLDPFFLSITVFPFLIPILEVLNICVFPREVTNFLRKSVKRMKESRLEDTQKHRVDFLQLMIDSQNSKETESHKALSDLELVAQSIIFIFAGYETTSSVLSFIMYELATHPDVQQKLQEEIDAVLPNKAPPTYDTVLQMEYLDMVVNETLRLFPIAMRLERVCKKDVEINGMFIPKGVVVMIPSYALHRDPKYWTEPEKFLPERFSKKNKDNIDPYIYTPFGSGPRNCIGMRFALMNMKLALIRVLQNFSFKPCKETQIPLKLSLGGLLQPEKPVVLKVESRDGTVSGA
CYP2C9, sequence (P11712 whole entry): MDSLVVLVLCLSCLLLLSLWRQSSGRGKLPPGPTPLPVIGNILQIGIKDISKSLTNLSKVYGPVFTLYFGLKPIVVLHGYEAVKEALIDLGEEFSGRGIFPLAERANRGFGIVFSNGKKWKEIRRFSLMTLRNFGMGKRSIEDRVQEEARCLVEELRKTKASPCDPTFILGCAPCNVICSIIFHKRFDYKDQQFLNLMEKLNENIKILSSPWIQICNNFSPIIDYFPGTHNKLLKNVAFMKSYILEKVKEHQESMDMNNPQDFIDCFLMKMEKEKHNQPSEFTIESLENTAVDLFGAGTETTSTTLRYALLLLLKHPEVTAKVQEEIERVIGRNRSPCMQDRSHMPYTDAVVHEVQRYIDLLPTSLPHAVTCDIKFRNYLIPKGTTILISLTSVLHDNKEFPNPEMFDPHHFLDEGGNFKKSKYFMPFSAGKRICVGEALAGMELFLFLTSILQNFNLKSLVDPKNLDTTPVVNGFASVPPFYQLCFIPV

SMILES	Ki [1] [µM]	IC50 [2] [µM]	Ki [4] [µM]	further results
CCNc1ncc2c(n1)N1CCC[C@H]1CN(c1cccc(-c3noc(C)n3)c1)C2=O	0.011	> 10	> 10	Ki [3]: 2.15 µM
CNc1ncc2c(n1)N(C)CCN(c1cccc(-c3nnc(C)o3)c1)C2=O	0.244	> 10	> 10	Ki [3]: > 10 µM
CNCC[C@H](Oc1cccc(N2CCN(C)c3nc(N)ncc3C2=O)c1)c1cccs1				inhibition at 1 µM (CYP1A2): < 50%; inhibition at 1 µM (CYP3A4): < 50%; IC50 [5]: > 10 µM; inhibition at 1 µM (CYP2C9): < 50%; inhibition at 1 µM (CYP2D6): < 50%; inhibition at 1 µM (CYP2C19): < 50%
CNCC[C@@H](Oc1cccc(N2CCN(C)CCC2=O)c1)c1cccs1	0.606			
CNCCC(Oc1cccc(N2CCN(C)c3cccnc3C2=O)c1)c1cccs1 (stereo not drawn)	1.25			
CNCCC(Oc1cccc(N2CCN(C)c3cnccc3C2=O)c1)c1cccs1 (stereo not drawn)	0.208			
CCNc1ncc2c(n1)N(C)CCN(c1ccccc1OC(CCNC)c1ccccc1)C2=O (stereo not drawn)	3.49	> 10	> 10	
CCNc1ncc2c(n1)N1CCC[C@@H]1CN(c1cccc(OC(CCNC)c3ccccc3)c1)C2=O (stereo partly drawn)	0.187			
CNCC[C@H](Oc1cccc(N2CCN(C)CCC2=O)c1)c1cccs1	2.8			
CCN(C)c1ncc2c(n1)N(C)CCN(c1cccc(-c3nnc(C)o3)c1)C2=O	> 10	> 10	> 10	
CCNc1ncc2c(n1)N1CCC[C@H]1CN(c1cccc(OC(CCNC)c3ccccc3)c1)C2=O (stereo partly drawn)	0.336			
CCNc1ncc2c(n1)N(C)CCN(c1cccc(-c3nnc(C)o3)c1)C2=O	0.081	> 10	> 10	microsomal CLint [6]: < 5 µL/min/mg; microsomal CLint [7]: < 5 µL/min/mg; inhibition at 1 µM (CYP1A2): < 50%; inhibition at 1 µM (CYP3A4): < 50%; Ki [3]: 2.97 µM; IC50 [5]: > 10 µM; inhibition at 1 µM (CYP2C9): < 50%; inhibition at 1 µM (CYP2D6): < 50%; inhibition at 1 µM (CYP2C19): < 50%
CNCCC(Oc1cccc(N2CCN(C)c3ccccc3C2=O)c1)c1cccs1 (stereo not drawn)	0.833			
CCNc1ncc(C(=O)N(C)c2cccc(OC(CCNC)c3ccccc3)c2)cn1 (stereo not drawn)	> 10	> 10	> 10	
CSc1ncc2c(n1)N(C)CCN(c1cccc(-c3nnc(C)o3)c1)C2=O	> 10	> 10	> 10	Ki [3]: > 10 µM
CCNc1ncc2c(n1)N(CC)CCN(c1cccc(-c3nnc(C)o3)c1)C2=O	0.178	> 10	> 10	
COCCNc1ncc2c(n1)N(C)CCN(c1cccc(-c3nnc(C)o3)c1)C2=O	> 10	> 10	> 10	
CNCC[C@H](Oc1cccc(N2CCN(C)c3ncccc3C2=O)c1)c1cccs1				inhibition at 1 µM (CYP1A2): < 50%; inhibition at 1 µM (CYP3A4): < 50%; IC50 [5]: > 10 µM; inhibition at 1 µM (CYP2C9): < 50%; inhibition at 1 µM (CYP2D6): < 50%; inhibition at 1 µM (CYP2C19): < 50%
CCNc1ncc2c(n1)N(C)CCN(c1cccc(-c3nnc(C)o3)c1)C2	1.03	> 10	> 10	
CCNc1ncc2c(n1)N(C)CCN(c1ccccc1COC(CCNC)c1ccccc1)C2=O (stereo not drawn)	> 10	> 10	> 10	
CC(C)C[C@H](CN)CC(=O)O [PREGABALIN]	0.019	> 10	> 10	Ki [3]: 0.099 µM
